Experiment [1] has as its target Voltage-dependent N-type calcium channel subunit alpha-1B (Homo sapiens, UniProt Q00975). The experiment in a line: Inhibitory activity against N-type calcium channel by calcium influx into IMR32 cells. The experiment is classed as functional, cell-based, IMR-32.
The target of experiment [2] is Voltage-gated L-type calcium channel (Rattus norvegicus, UniProt P22002+Q02485+P27732). The experiment in a line: Inhibitory activity against L-type calcium channel in SD rat thoracic aorta by Magnus method. The experiment is classed as functional, tissue-based. The gist of the method:
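Aortic ring held at 2 g resting tension and equilibrated 1 h. It was then exposed to high-K⁺ solution and then Tyrode's solution, 45 min each, and returned to high-K⁺. After maximal contraction, compound was added cumulatively at 90-min intervals to 10⁻⁹, 10⁻⁸, 10⁻⁷ and 10⁻⁶ M. IC50 was derived from inhibition of the K⁺-induced contraction.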

The next experiment concerns Rattus norvegicus. The experiment in a line: Analgesic effect in rat following foot-pad injection of formalin at 30 mg/kg, po. It is filed as functional.

Chain of Voltage-dependent N-type calcium channel subunit alpha-1B (Q00975 whole entry): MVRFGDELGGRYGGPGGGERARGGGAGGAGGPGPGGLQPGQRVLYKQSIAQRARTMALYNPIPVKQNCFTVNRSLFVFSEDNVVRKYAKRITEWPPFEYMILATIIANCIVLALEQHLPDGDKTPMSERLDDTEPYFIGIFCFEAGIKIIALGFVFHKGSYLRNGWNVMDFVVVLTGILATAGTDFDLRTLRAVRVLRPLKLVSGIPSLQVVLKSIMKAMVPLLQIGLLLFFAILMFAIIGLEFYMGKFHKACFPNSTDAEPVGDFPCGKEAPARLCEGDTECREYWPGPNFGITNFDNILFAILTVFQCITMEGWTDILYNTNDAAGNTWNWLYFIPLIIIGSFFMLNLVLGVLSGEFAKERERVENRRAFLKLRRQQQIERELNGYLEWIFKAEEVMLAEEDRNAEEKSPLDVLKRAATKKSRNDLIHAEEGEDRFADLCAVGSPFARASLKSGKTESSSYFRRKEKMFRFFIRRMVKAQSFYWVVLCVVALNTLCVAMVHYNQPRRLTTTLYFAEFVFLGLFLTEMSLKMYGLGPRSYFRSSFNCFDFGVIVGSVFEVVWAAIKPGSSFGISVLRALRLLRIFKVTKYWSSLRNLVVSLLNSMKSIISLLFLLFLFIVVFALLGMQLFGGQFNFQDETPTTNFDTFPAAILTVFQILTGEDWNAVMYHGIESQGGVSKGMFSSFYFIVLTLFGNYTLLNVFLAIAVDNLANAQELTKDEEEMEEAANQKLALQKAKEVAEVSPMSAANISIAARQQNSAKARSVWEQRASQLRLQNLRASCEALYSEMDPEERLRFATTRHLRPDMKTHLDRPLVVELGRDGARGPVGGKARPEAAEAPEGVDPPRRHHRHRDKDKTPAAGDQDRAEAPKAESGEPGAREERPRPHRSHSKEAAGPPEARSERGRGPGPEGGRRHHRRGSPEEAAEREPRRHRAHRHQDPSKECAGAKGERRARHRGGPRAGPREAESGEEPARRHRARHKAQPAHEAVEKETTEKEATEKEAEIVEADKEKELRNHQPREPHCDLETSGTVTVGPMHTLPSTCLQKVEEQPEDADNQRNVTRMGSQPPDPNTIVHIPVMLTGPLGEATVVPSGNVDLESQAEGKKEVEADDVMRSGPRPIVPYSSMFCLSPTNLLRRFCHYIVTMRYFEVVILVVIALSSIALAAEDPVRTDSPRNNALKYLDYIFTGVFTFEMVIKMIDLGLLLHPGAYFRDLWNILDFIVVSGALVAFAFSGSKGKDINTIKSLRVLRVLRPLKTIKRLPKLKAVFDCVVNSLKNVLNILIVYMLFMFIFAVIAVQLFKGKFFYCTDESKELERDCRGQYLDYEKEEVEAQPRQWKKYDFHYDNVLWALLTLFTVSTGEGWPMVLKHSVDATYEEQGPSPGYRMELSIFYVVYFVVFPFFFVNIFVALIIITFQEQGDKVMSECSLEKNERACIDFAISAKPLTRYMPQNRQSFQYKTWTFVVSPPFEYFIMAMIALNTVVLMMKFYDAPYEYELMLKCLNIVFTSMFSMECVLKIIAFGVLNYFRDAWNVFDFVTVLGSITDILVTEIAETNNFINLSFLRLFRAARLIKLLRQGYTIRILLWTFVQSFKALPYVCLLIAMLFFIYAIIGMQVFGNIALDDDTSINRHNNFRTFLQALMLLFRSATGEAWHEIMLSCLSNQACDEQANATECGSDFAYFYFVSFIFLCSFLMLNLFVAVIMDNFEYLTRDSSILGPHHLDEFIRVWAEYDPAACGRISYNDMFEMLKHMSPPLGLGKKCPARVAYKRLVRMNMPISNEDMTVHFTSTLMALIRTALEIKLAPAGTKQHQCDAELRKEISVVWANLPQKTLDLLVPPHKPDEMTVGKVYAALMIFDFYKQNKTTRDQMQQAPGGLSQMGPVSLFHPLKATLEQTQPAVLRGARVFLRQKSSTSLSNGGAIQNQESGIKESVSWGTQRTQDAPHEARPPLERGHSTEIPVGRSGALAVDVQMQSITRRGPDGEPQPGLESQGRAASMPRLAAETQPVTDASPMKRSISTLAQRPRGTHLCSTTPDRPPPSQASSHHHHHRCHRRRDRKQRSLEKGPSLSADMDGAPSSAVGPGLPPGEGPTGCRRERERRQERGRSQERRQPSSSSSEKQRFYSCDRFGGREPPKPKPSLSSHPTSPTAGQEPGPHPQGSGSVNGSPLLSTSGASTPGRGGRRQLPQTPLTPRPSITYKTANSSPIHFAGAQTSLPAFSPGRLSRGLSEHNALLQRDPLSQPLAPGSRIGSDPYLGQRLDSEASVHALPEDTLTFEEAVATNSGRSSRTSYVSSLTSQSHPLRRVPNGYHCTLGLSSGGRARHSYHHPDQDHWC

For orientation: IC50 means the point on the concentration scale where inhibition reaches its midpoint. Take `CC1=C(C(=O)O)C(c2cccc([N+](=O)[O-])c2)C(C(=O)OC/C=C/c2ccccc2)=C(C)N1` (stereo unspecified): the figures for the IC50 in experiment [1] and in experiment [2] were 3.5 µM and 0.046 µM, respectively.
For `COC(=O)c1cccc(C2C(C(=O)O)=C(C)N=C(C)/C2=C(/O)OC/C=C/c2ccccc2)c1` (stereo unspecified), the 50% inhibitory concentration (IC50) in experiment [1] was 4.6 µM; in experiment [2], 4.4 µM.
In the same order, the values of `CC1=NC(C)=C(C(=O)O)C(c2cccc(Cl)c2)/C1=C(\O)OCc1ccc2ccccc2c1` (stereo unspecified) are 3.9 µM and 0.014 µM.
In the case of `CC1=C(C(=O)O)C(c2cccc(Cl)c2)C(C(=O)NC/C=C/c2ccccc2)=C(C)N1` (stereo unspecified), the 50% inhibitory concentration (IC50) is 4.5 µM in experiment [1] and 0.85 µM in experiment [2].
With `CC1=NC(C)=C(C(=O)O)C(c2ccccc2)/C1=C(\O)OC/C=C/c1ccccc1` (stereo unspecified), the values for the IC50 in experiment [1] and in experiment [2] were 2 µM and 0.009 µM, respectively.
As to `CC1=NC(C)=C(C(=O)O)C(c2cccc(Br)c2)/C1=C(\O)OC/C=C/c1ccccc1` (stereo unspecified), the figures for the IC50 in experiment [1] and in experiment [2] were 0.79 µM and 0.01 µM, respectively.
In the case of `CC1=NC(C)=C(C(=O)O)C(c2cccc(I)c2)/C1=C(\O)OC/C=C/c1ccccc1` (stereo unspecified), the IC50 in experiment [1] was found to be 1.7 µM; in experiment [2] it was 0.013 µM.
For the molecule `CC1=NC(C)=C(C(=O)O)C(c2cccc(Cl)c2)/C1=C(\O)OC/C=C/c1ccccc1` (stereo unspecified), the results for the IC50 in experiment [1] and in experiment [2] were 1 µM and 0.02 µM, respectively.
Regarding `CC1=NC(C)=C(C(=O)O)C(c2cccc(Cl)c2)/C1=C(\O)OC/C(C)=C/c1ccccc1` (stereo unspecified), the IC50 in experiment [1] was 0.68 µM; in experiment [2] it was 0.0028 µM.
On to `CC1=NC(C)=C(C(=O)O)C(c2cccc(F)c2)/C1=C(\O)OC/C=C/c1ccccc1` (stereo unspecified), for which the half-inhibitory concentration (IC50) turned out to be 1.3 µM in experiment [1] and 0.02 µM in experiment [2].
`CC1=NC(C)=C(C(=O)O)C(c2cccnc2)/C1=C(\O)OC/C=C/c1ccccc1` (stereo unspecified): the values for the IC50 in experiment [1] and in experiment [2] were 24 µM and 0.19 µM, respectively.
For `CC1=NC(C)=C(C(=O)O)C(c2ccccc2[N+](=O)[O-])/C1=C(\O)OC/C=C/c1ccccc1` (stereo unspecified), the IC50 was found to be 37 µM in experiment [1] and 0.031 µM in experiment [2].
In the same order, the values of `CC1=NC(C)=C(C(=O)O)C(c2cccc(Cl)c2)/C1=C(\O)OCCC(c1ccccn1)c1ccccn1` (stereo unspecified) are 10 µM and 1.6 µM.
In the same order, the values of `CC1=NC(C)=C(C(=O)O)C(c2cccc(Cl)c2)/C1=C(\O)OCC=C(c1ccccc1)c1ccccc1` (stereo unspecified) are 3.9 µM and 0.2 µM.
`CC1=NC(C)=C(C(=O)O)C(c2cccc(Cl)c2)/C1=C(\O)OCCC(c1ccccc1)c1ccccc1` (stereo unspecified): the concentration for half-maximal inhibition (IC50) in experiment [1] is 1.1 µM; in experiment [2] it was 0.36 µM.
In the same order, the values of `CC1=NC(C)=C(C(=O)O)C(c2cccc(Cl)c2)/C1=C(\O)OC/C=C/c1ccc(C)cc1` (stereo unspecified) are 0.89 µM and 0.0068 µM.
In general, inhibition in vivo refers to the change of the read-out against control, counted positive when it falls. Lower therefore signals little suppression. `COCCOC(=O)C1=C(C)NC(C)=C(C(=O)OC/C=C/c2ccccc2)C1c1cccc([N+](=O)[O-])c1` (stereo unspecified) [CILNIDIPINE]: the IC50 in experiment [1] worked out at 1.6 µM; in experiment [2] it was 0.0011 µM. The molecule also gave an inhibition in vivo at 30 mg/kg in the experiment with Rattus norvegicus of 46%.
For `CC1=NC(C)=C(C(=O)O)C(c2ccoc2)/C1=C(\O)OC/C=C/c1ccccc1` (stereo unspecified), the IC50 in experiment [1] was 11 µM; in experiment [2], 0.13 µM.
As for `CC1=NC(C)=C(C(=O)O)C(c2ccc([N+](=O)[O-])cc2)/C1=C(\O)OC/C=C/c1ccccc1` (stereo unspecified), the IC50 in experiment [1] came to 21 µM; in experiment [2] it was 1.6 µM.
For `CC1=NC(C)=C(C(=O)O)C(c2cccc(Cl)c2)/C1=C(\O)OC/C=C/C1CCCCC1` (stereo unspecified), the IC50 in experiment [1] stood at 0.83 µM; in experiment [2], 0.0037 µM.
For `CC1=NC(C)=C(C(=O)O)C(c2cccc(Cl)c2)/C1=C(\O)OCC(=O)Nc1ccccc1` (stereo unspecified), the IC50 amounted to 28 µM in experiment [1] and 0.05 µM in experiment [2].
Regarding `CC1=C(C(=O)O)C(c2cccc(Cl)c2)C(C(=O)OCCC(c2ccccc2)c2ccccc2)=C(C(F)(F)F)N1` (stereo unspecified), the IC50 was determined as 1.7 µM in experiment [1] and 1.8 µM in experiment [2]. In the experiment on Rattus norvegicus, this molecule returned an inhibition in vivo at 30 mg/kg of 46%.
As for `CC1=NC(C)=C(C(=O)O)C(c2cccc(C(=O)O)c2)/C1=C(\O)OC/C=C/c1ccccc1` (stereo unspecified), the half-maximal inhibitory concentration (IC50) was 37 µM in experiment [1] and above 10 µM in experiment [2].
As for `CC1=NC(C)=C(C(=O)O)C(c2ccsc2)/C1=C(\O)OC/C=C/c1ccccc1` (stereo unspecified), the figures for the IC50 in experiment [1] and in experiment [2] were 2.9 µM and 0.044 µM, respectively.
In the same order, the values of `CC1=NC(C)=C(C(=O)O)C(c2cccc(Cl)c2)/C1=C(\O)OC/C=C/c1ccc(Cl)cc1` (stereo unspecified) are 1.5 µM and 0.0058 µM.
On to `CC1=NC(C)=C(C(=O)O)C(c2cccc(C)c2)/C1=C(\O)OC/C=C/c1ccccc1` (stereo unspecified), for which the concentration for half-maximal inhibition (IC50) in experiment [1] stood at 1.8 µM; in experiment [2], 0.076 µM.
In the same order, the values of `CC1=NC(C)=C(C(=O)O)C(c2cccc(Cl)c2)/C1=C(\O)OC/C=C/c1ccncc1` (stereo unspecified) are 6.2 µM and 0.32 µM.

Values taken from ChEMBL document CHEMBL1149455, “Structure-activity relationship study of 1,4-dihydropyridine derivatives blocking N-type calcium channels” (Bioorg Med Chem Lett, 2006).
